For 38 variants, yeast fitness results are on record in the RNAGym collection of RNA variant scans (doi:10.1126/science.aae0568).

The labels stand for the following.
B1: tRNA (parent)
chain: GUUCCGUUGGCGUAAUGGUAACGCGUCUCCCUCCUAAGGAGAAGACUGCGGGUUCGAGUCCCGUACGGAACG

This sample holds only a part of the variants without activity.

This data set covers variants of B1. Nature of the data set: yeast fitness relative to wild type (ratio to wild type); higher = fitter; tRNA-Arg(CCU), competitive growth, 37 C, YPD. In outline: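 Genotype frequency changes were the basis for Darwinian fitness relative to wild type. The frequencies came from 100-nucleotide paired-end sequencing of gene amplicons from the start population and each end population of pooled yeast strains with tRNA-Arg(CCU) gene variants at the native locus. Competition ran in YPD at 37°C for 24 hours in six replicates, genotypes needed ≥ 100 starting reads, and estimates < 0.5 were set to 0.5.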
For the variant GUUCCGUUGGCGUAAUGGUAACGCGUCUCCGUUCAAAGGAGAAGACUGCGGGUUCGAGUCCCGUACGGAACG [C31G C33U U35A], the yeast fitness was at most 0.5.
As to GUUCCGUUGGCGUAAUGGUAACGCGUCUCCAUCCUAAGGAGAAGACUGCGGGUUCGAGACCCGUACGGACCG [C31A U59A A70C], the yeast fitness is at most 0.5.
For the variant GUUCCGUUGGCGUAAUGGUAACGCGUCUCCAUCCUAAGGAGAAGACUGCGGGUUCGAGUCCAGUAGGGAACG [C31A C62A C66G], the yeast fitness was at most 0.5.
Next, GUUCCGUUGGCGUAAUGGUAACGCGUCUCCAUCCUAAGGAGAAGACUGCGGCUUCGAGUCCCGUUCGGAACG [C31A G52C A65U]: at most 0.5.
GUUCCGUUGGCGUAAUGGUAACGCGUCUCCGUUCUAAGGCGAAGACUGCGGGUUCGAGUCCCGUACGGAACG [C31G C33U A40C]: the yeast fitness is 0.6.
With GUUCCGUUGGCGUAAUGGUAACGCGUCUCCAUGCUAAGGAGCAGACUACGGGUACGAGUCCCGUACGGAACG [C31A C33G A42C G48A U54A], the yeast fitness was at most 0.5.
For GUUCCGUUGGCGUAAUGGUAACGCGUCUCCAUGCUUAGGAGAAGACUGCGGGUUCGAGUUCCGGUCGGCACG [C31A C33G A36U C60U U64G A65U A69C], the yeast fitness was at most 0.5.
Regarding GUUCCGUUGGCGUAAUGGUAACGCGUCUCCGUUCUACGGAGAAGACUGCGGGUUCGAGUCCCGUACGGAACG [C31G C33U A37C], the yeast fitness was at most 0.5.
With GUUCCGUUGGCGUAAUGGUAACGCGUCUCCAUCCUAAGGAGAAGACUGCGCGUUGGUGUCCCGUAUGGAACG [C31A G51C C55G A57U C66U], the yeast fitness was 0.564.
As to GUUCCGUUGGCGUAAUGGUAACGCGUCUCCAUCCUAAGGAGAUGACUGCGGGUUCGAGUCACGUACGGAACG [C31A A43U C61A], the yeast fitness is at most 0.5.
Take GUUCCGUUGGCGUAAUGGUAACGCGUCUCCAUCCUAAGGAGAAGACUGAGGGUUCGAGUUCCGUACGGAACG [C31A C49A C60U]: the yeast fitness was at most 0.5.
Next, GUUCCGUUGGCGUAAUGGUAACGCGUCUCCAUCCUAAGGAGAACACUGCGGGUUCGAGUGCCGUACGGAACG [C31A G44C C60G]: at most 0.5; GUUCCGUUGGCGUAAUGGUAACGCGUCUCCAUCCUAAGCAGAAGACUGCGGGUUCGAGUCCCGUACGGAACG [C31A G39C]: 0.659.
Regarding GUUCCGUUGGCGUAAUGGUAACGCGUCUCCAUCCUAUGGAGAAGACUGAGGGUUUGAGUCCCGUACGGAACG [C31A A37U C49A C55U], the yeast fitness was at most 0.5.
Regarding GUUCCGUUGGCGUAAUGGUAACGCGUCUCCAUCCUAAGGAGAAGACUGCGGGUUAGAGUCACAUACGGAACG [C31A C55A C61A G63A], the yeast fitness was found to be 0.655.
As to GUUCCGUUGGCGUAAUGGUAACGCGUCUCCGUCCUAAGGAGAUGAGUGCGGGUUCGAGUCCCGUAUGGAUCG [C31G A43U C46G C66U A70U], the yeast fitness is at most 0.5.
For GUUCCGUUGGCGUAAUGGUAACGCGUCUCCAUCCUAAGGAGAAGACUGCGGGUUGGAGUCCCGUACGGAACG [C31A C55G], the yeast fitness is 0.529.
Turning to GUUCCGUUGGCGUAAUGGUAACGCGUCUCCAUCCUAAGGAGAAGACUGCGGGGUCGGGUCCCGUACGGAACG [C31A U53G A57G], the yeast fitness was at most 0.5.
As to GUUCCGUUGGCGUAAUGGUAACGCGUCUCCGUCGUAAGGAGCAGACUGCGGGUUCGAGUCCCGUAGGGAACG [C31G C34G A42C C66G], the yeast fitness is at most 0.5.
On to GUUCCGUUGGCGUAAUGGUAACGCGUCUCCAUCCUAAGGAGAUGACUGCGGGUACGAGUCCCGUACGGAACG [C31A A43U U54A], for which the yeast fitness was at most 0.5.
In the case of GUUCCGUUGGCGUAAUGGUAACGCGUCUCCAUACUAAGGAGAAGACUGCGGGUUCGAGUCCCGUACGGAACG [C31A C33A], the yeast fitness was found to be 0.509.
For GUUCCGUUGGCGUAAUGGUAACGCGUCUCCAUCCUAAGGAGGAGACUGCGGGUUCGAGUCCCGUACGGAACG [C31A A42G], the yeast fitness worked out at 0.766.
On to GUUCCGUUGGCGUAAUGGUAACGCGUCUCCGUCCUAAGGAGAGGACUGUGGGUUCGAGUCCCGUACGAAACG [C31G A43G C49U G68A], for which the yeast fitness turned out to be 0.558.
With GUUCCGUUGGCGUAAUGGUAACGCGUCUCCGUCCUAAGGAGAAGUCAGCGGGUUCGAGUCCCGUACAGAACG [C31G A45U U47A G67A], the yeast fitness was at most 0.5.
GUUCCGUUGGCGUAAUGGUAACGCGUCUCCGUCCUAAGGAGAAGUCUGGGGGUUCGAGUCCCGUACGGAUCG [C31G A45U C49G A70U]: the yeast fitness is at most 0.5.
Consider GUUCCGUUGGCGUAAUGGUAACGCGUCUCCAUCCUGAGGAGAAGACUGCGGGUUCGCGUCCCGUACGGAACG [C31A A36G A57C], for which the yeast fitness was at most 0.5.
To GUUCCGUUGGCGUAAUGGUAACGCGUCUCCAUCCUAAAGAGAAGACUGCGGGUUCGAGUCCCGUGCGGAACG [C31A G38A A65G] belongs 0.591; to GUUCCGUUGGCGUAAUGGUAACGCGUCUCCGUCCUCAGGAAAAGACUGUGGGUUCGAGUCCCGUACGGAACG [C31G A36C G41A C49U], at most 0.5.
In the case of GUUCCGUUGGCGUAAUGGUAACGCGUCUCCAUCCUAAGGAGAAGACUGCGGGUUCAAGUCCCGUACAGUACG [C31A G56A G67A A69U], the yeast fitness is at most 0.5.
With GUUCCGUUGGCGUAAUGGUAACGCGUCUCCGUCCUAAGGGGAAGACUGCGGCUUCGAGUCCCGUACGGAACG [C31G A40G G52C], the yeast fitness was at most 0.5.
GUUCCGUUGGCGUAAUGGUAACGCGUCUCCGUCCUACGGAGAAGACUGCGGGUUCGAGUUCCGUACGGAACG [C31G A37C C60U]: the yeast fitness is at most 0.5.
With GUUCCGUUGGCGUAAUGGUAACGCGUCUCCAUCUUAAGGAGAAGACUGCGGGUCCGAGUCCCGUACGGCACG [C31A C34U U54C A69C], the yeast fitness was at most 0.5.
GUUCCGUUGGCGUAAUGGUAACGCGUCUCCAUCCUAAGGAGAAGACUGCGGGUUCGAGUCCCGGACGGCACG [C31A U64G A69C]: the yeast fitness is at most 0.5.
Take GUUCCGUUGGCGUAAUGGUAACGCGUCUCCAUCCUAAGGAGAAGACUGAGGGUUCAAGUCCCGUGAGCAACG [C31A C49A G56A A65G C66A G68C]: the yeast fitness was at most 0.5.
Take GUUCCGUUGGCGUAAUGGUAACGCGUCUCUCUCCUAAGGAGAAGACUGCGGGUGCGAGGCCCGUACGGAACG [C30U U54G U59G]: the yeast fitness was found to be 0.655.
Next, GUUCCGUUGGCGUAAUGGUAACGCGUCUCCGUCCUAAGGAGAAGUCUGCGGGUUCGAUUCCUGUACGGAACG [C31G A45U G58U C62U]: at most 0.5.
On to GUUCCGUUGGCGUAAUGGUAACGCGUCUCCAUCCUAAGGAGAAGACUGCGGCUUCGAGUCCCGCACGGAACG [C31A G52C U64C], for which the yeast fitness was at most 0.5.
In the case of GUUCCGUUGGCGUAAUGGUAACGCGUCUCCGUCCUCAGGAGAAGACUGGGGGUUCGAGUCCCGUACGGAACG [C31G A36C C49G], the yeast fitness is at most 0.5.
